From PubChem
Only some compounds are listed: those with a hit (about 1.8% of all), similar ones and a draw of the others.
Cneo AK release: Cryptococcus neoformans lysis via adenylate kinase release; C. neoformans lysis, adenylate kinase release luminescence, 4 h; normalised: neutral wells 0, clomiphene wells 100; lysis activity, % at 15 µM; hit rate 0.2% among 360,000;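 active means mean lysis activity across replicates of at least 80%, whatever share of replicates individually reach that level; inactive means mean lysis activity below 80%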
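Test system: log-phase Cryptococcus neoformans yeast cells; Quantity: yeast cell density of 5 × 10^6 cells/mL; Buffer or medium: YPD; Doses: single compound concentration per well; Timing: 4 h at 37 °C static, read 1 h later; Measured by: AK luminescence; Read-out basis: lysis from increased AK signal; Control set: Clomiphene as positive control.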
Mot1-301 SUMO: inhibitors of SUMOylation pathway: yeast Mot1-301 growth rescue; AID 2716; growth rescue, % at 18.8 µM; hit rate 1% among 320,000; S. cerevisiae Mot1-301 growth rescue, ATP luminescence, 38.5C; percent above DMSO median, 100 means doubled;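 active means every valid replicate shows activation above 250% relative to neutral control wells; inactive means the rest, any valid replicate at or below 250%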;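 further: OY570 slx delta 5 strain wells were the positive control but not used for scaling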
Statin myotox sup: protects C2C12 myotubes from simvastatin toxicity; ATP luminescence, 48 h; scaled: DMSO 0, geranylgeraniol control 100; rescue of ATP level, % at 7.49 µM; hit rate 0.78% among 330,000;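 active means mean ATP rescue above about 67%, or every replicate alone reaching that limit, limit read from the data, passing the limit was not always enough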;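 further: myotubes were challenged with 10 µM simvastatin during compound exposure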
Efflux pump mplx: blocks antifungal efflux pumps in multiplex yeast assay | S. cerevisiae Candida pump triplex, Nile Red efflux | inhibition, % at 10 µM | hit rate 0.44% among 330,000 | AID 485275;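 active means plate passing quality check with inhibition over a set limit, or well fluorescence over plate mean plus 4 SD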;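 further: Nile Red retained in pooled yeast measured as flow cytometry median fluorescence; 0% = buffer negative control and 100% = Enniatin B positive control; higher means more Nile Red kept so more efflux inhibition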
Yeast Mot1 SUMO: inhibits SUMO pathway, affecting Mot1-301 yeast growth. shares compounds with Mot1-301 SUMO. S. cerevisiae Mot1-301 galactose growth, ATP luminescence, 24 h; -100 = growth of slx-deleted rescue strain. growth activity, percent, % at 42 µM. 2,300 tested, under 10 active;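 active means Signal drops as the depositor expects, and the fitted half-maximal dose is no more than ten times the top valid tested dose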;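 further: more negative values mean stronger growth rescue toward the control strain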
Numbers without * were called inactive; . = no result given; + = active, no number; ! = repeats disagree; [ ] = dose if it differs, or a comment.

SMILES	Cneo AK release	Mot1-301 SUMO	Statin myotox sup	Efflux pump mplx	Yeast Mot1 SUMO
Cc1cc(C)cc(OCC(=O)Nc2ccc(N3CCN(C(=O)c4ccco4)CC3)cc2)c1	-0.4	793.0*	6.8	-0.2	-0.6
CN(Cc1ccc(C(C)(C)C)cc1)C(=O)c1ccc2c(=O)n3c(nc2c1)CCC3	.	399.2*	.	-0.1	-0.3
CCc1c(C)c2ccc(OCC(=O)OC(C)C)c(C)c2oc1=O	0.4	378.8	10.6	-0.1	0.7
COc1ccc(C(C)=O)cc1CN(c1ccccc1OC)S(=O)(=O)c1cccs1	-0.3	369.9*	-34.3	0.1	0.1
CC(C)CC(=O)Nc1cccc(C(C)O)c1 (centres undefined)	.	9.2	.	0.0	.
CCOC(=O)CSc1nc2ccccc2c(=O)n1CC(C)C	.	572.8*	.	0.1	0.0
CCN(C(=O)COC(=O)CCc1ccccc1OC)c1c(N)n(Cc2ccccc2)c(=O)[nH]c1=O	1.7	0.5	2.7	-0.2	.
C[C@@H]1CN([C@@H](C)CO)C(=O)c2cccc(N(C)C)c2O[C@@H]1CN(C)C(=O)Nc1cccc2ccccc12	0.0	.	35.8	.	.
Cc1c(C(=O)N2CCOCC2)c(S(=O)(=O)Nc2cccc(Br)c2)c(C)n1C	0.7	553.1*	-2.5	0.1	0.9
CC(C)(C)C(=O)NC1CCN(CC(=O)Nc2ccc3c(c2)OCO3)CC1	-0.2	490.0*	5.0	0.2	0.3
O=C(O)Cc1sc(Nc2ccccc2)nc1-c1cccs1	.	414.7*	.	0.2	-0.6
O=C(NCc1ccccn1)C1Nc2ccc(C(F)(F)F)cc2C2C=CCC12 (centres undefined)	-1.1	561.7*	-10.1	0.2	1.1
CCOc1ccc(N(CC(=O)NC2CCC(C)CC2)S(=O)(=O)c2c(C)noc2C)cc1 (centres undefined)	-4.0	461.2*	3.4	0.1	0.0
COc1ccc(C(C[N+](=O)[O-])c2c(C)[nH]n(-c3ccccc3)c2=O)cc1 (centres undefined)	-4.0	155.4	1.7	-0.1	.
O=C(COc1ccc(S(=O)(=O)N2CCCC2)cc1)NCc1ccco1	-1.7	163.1	3.3	0.1	.
O=C(NNC(=O)c1cc2cc(Br)ccc2oc1=O)c1ccc(O)cc1O	.	18.6	.	0.0	.
Cc1nnsc1C(=O)NNS(=O)(=O)c1cc(C(F)(F)F)cc(C(F)(F)F)c1	.	13.7	4.5	-0.1	.
O=C(NNC(=S)Nc1ccccc1)C1CC1	1.8	-0.1	-4.4	0.0	.
CCCc1nc2ccccc2c(=O)n1CC(=O)c1ccc(OC)cc1	0.2	13.9	0.2	0.3	.
CCCCNC(=O)C1C2C=CC3(CN(Cc4ccc(C)cc4)C(=O)C13)O2 (centres undefined)	0.7	858.7*	2.9	-0.1	0.1
CC(C)C[C@H](NC(=O)c1nc[nH]c1C(=O)N1CCN(c2ccccc2)CC1)C(=O)OCc1ccccc1	-0.5	5.4	2.5	0.1	.
Cc1ccc(CSCCNC(=O)c2ccc(NS(C)(=O)=O)cc2)cc1	1.0	453.3*	-7.8	-0.1	-0.3
COC(=O)c1ccccc1SC(CC(=O)c1ccccc1)c1ccc(F)cc1 (centres undefined)	0.2	460.6*	2.1	0.0	0.5
COc1cc2c(cc1OC)CN(S(=O)(=O)c1ccccc1F)CC2	-2.6	-7.3	-3.6	0.1	.
CCOC1(OCC)C(c2ccc(Cl)cc2)C(C#N)(C#N)C1(OCC)OCC (centres undefined)	2.9	494.6*	19.4	0.2	-1.0
SMILES	Cneo AK release	Mot1-301 SUMO	Statin myotox sup	Efflux pump mplx	Yeast Mot1 SUMO
c1ccc(-c2csc(NC3CCCCC3)n2)cc1	-2.5	922.7*	-6.3	1.2	-0.1
COc1cc(O)oc1C=Nc1ccc(C(=O)O)cc1	.	577.4*	-52.8	-0.1	-2.1
C[C@H](CO)N1C[C@H](C)[C@H](CN(C)Cc2ccc(Oc3ccccc3)cc2)Oc2ccc(NC(=O)CCC(F)(F)F)cc2CC1=O	-0.6	.	-9.7	.	.
CCN(CC)CCCn1c(=S)[nH]c2ccc(Cl)cc2c1=O	2.4	631.3*	1.0	0.4	0.0
Cc1ccccc1-c1nc2ccc(Cl)cc2c(=O)n1O	-4.5	613.0*	10.6	0.2	-0.5
CCC(C)(C)NC(=O)C(c1ccncc1)N(C(=O)c1sc(C)nc1C)c1ccc(F)cc1 (centres undefined)	.	-13.5	.	0.2	.
Cn1c2c(c(=O)n(C)c1=O)C(CC(=O)Nc1ccccc1F)C(=O)N2 (centres undefined)	-4.8	-0.6	.	-0.1	.
Clc1ccc(CONc2ncnc3nonc23)c(Cl)c1	-2.9	+	-19.8	0.0	-1.8
O=C(CCC(=O)Nc1ccc(F)cc1)N/N=C/c1cccs1	0.4	544.5*	1.5	0.1	1.3
COC(=O)c1c(C)cc(O)c(C=O)c1O	1.1	566.7*	-2.8	-0.1	-0.4
CCN1CCN(C(=O)c2ccc3nc(-c4ccccc4)c(-c4ccccc4)nc3c2)CC1	0.3	474.1*	5.2	-0.1	-0.2
COc1ccc(NC(=S)NCCc2ccc(S(N)(=O)=O)cc2)c(OC)c1	.	379.4	4.3	0.1	.
CN(C)/C=N/NC(=O)c1ccccc1	-14.6	921.0*	-2.9	0.1	1.1
CCOC(=O)N1CCN(C(=O)CSc2ccc(C(F)(F)F)cc2[N+](=O)[O-])CC1	0.2	-5.3	-4.7	-0.2	.
COc1ccc(N2CCN(C(=O)CNC(=O)Cc3ccc(Cl)cc3)CC2)cc1	-0.9	410.1*	5.5	-0.1	0.0
C/C=C/C(=O)N1c2ccc(C)cc2C(C)=CC1(C)C	-0.2	962.0*	-2.5	-0.2	0.5
C[C@@H]1CN([C@H](C)CO)C(=O)c2cc(NS(=O)(=O)c3ccc(F)cc3)ccc2O[C@@H](C)CCCCO[C@H]1CN(C)CC1CCCCC1	5.2	.	-309.2	.	.
Cc1cccc(NS(=O)(=O)c2nnc(NC(=O)c3ccc(Cl)cc3)s2)c1	1.8	-2.8	1.0	-0.2	.
CCN1C(=S)N[C@@H](CCc2ccccc2)C(C(=O)OC)=C1C	39.0	+	-3.2	-0.3	0.2
O=C(COC(=O)CNC(=O)c1ccc(Cl)cc1)Nc1ncc(C(F)(F)F)cc1Cl	.	595.7*	.	-0.1	-0.2
CO[C@H]1CN(C)C(=O)c2ccc(NC(=O)Nc3c(C)noc3C)cc2OC[C@H](C)NC[C@H]1C	-0.6	.	3.3	.	.
CCn1c(SCC(=O)Nc2nc(-c3ccccc3)cs2)nnc1-c1ccccc1	8.6	569.8*	7.3	0.1	0.6
COc1ccccc1NC(=O)N1CCN(C(=O)Nc2ccccc2OC)CC1	-2.4	+	.	0.2	-0.6
CCC(C)NCCOc1ccccc1C (centres undefined)	-1.7	385.8*	.	0.2	0.8
CCC(=O)Nc1ccc2c(c1)C(=O)N(C)C[C@H](OC)[C@@H](C)CN(Cc1ccccc1)[C@@H](C)CO2	.	.	-3.7	.	.
